In ChEMBL document CHEMBL1156160, “The introduction of P4 substituted 1-methylcyclohexyl groups into Boceprevir: a change in direction in the search for a second generation HCV NS3 protease inhibitor” (Bioorg Med Chem Lett, 2010):

How the values were obtained:
[1] = Inhibition of HCV NS4A tagged recombinant single chain NS3 protease after 15 mins; design: species or system Hepacivirus hominis
[2] = Selectivity for HCV NS3 protease over human neutrophil elastase
How it was run: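 Ratio of inhibitory activity against human neutrophil elastase to that against HCV protease (HNE/HCV), taken as selectivity. HCV activity was from a continuous protease assay using NS4A-tethered single-chain NS3 serine protease, giving Ki* as the equilibrium constant for reversible covalent binding of the electrophilic ketone to the active-site serine. Compounds were tested as P1-epimer diastereomer mixtures.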

Hepatitis C virus = test: Antiviral activity against HCV in human hepatoma cells assessed as inhibition of RNA replication by replicon assay; format: functional, Hepacivirus hominis
[3] = Bioavailability in dog; format: ADME, organism-based, Canis lupus familiaris; settings: in vivo
[4] = AUC in monkey at 3 mg/kg, po; format: ADME, organism-based, Macaca mulatta; design: dose 3 mg/kg, route oral; settings: rhesus monkey, plasma

Row | Ki [1] [nM] | Ratio [2] | EC90 (Hepatitis C virus) [nM] | bioavailability [3] [%] | AUC [4] [µM·h] | SMILES
1 | 14 | 2200 | 350 | 34 | 0.12 | CC(C)(C)NC(=O)N[C@H](C(=O)N1C[C@H]2[C@@H]([C@H]1C(=O)NC(CC1CCC1)C(=O)C(N)=O)C2(C)C)C(C)(C)C (stereo not given in full) [BOCEPREVIR]
2 | 11 | 2600 | 400 | – | – | CC(c1ccccc1)C1(NC(=O)N[C@H](C(=O)N2C[C@H]3[C@@H]([C@H]2C(=O)NC(CC2CC2)C(=O)C(N)=O)C3(C)C)C(C)(C)C)CCCCC1 (stereo not given in full)
3 | 6 | 200 | 1000 | – | – | CC(C)(C)[C@H](NC(=O)NC1(CS(=O)(=O)c2cccc(O)c2)CCCCC1)C(=O)N1C[C@H]2[C@@H]([C@H]1C(=O)NC(CC1CC1)C(=O)C(N)=O)C2(C)C (stereo not given in full)
4 | 4 | 2400 | 500 | – | – | CC(C)(C)[C@H](NC(=O)NC1(CS(C)(=O)=O)CCCCC1)C(=O)N1C[C@H]2[C@@H]([C@H]1C(=O)NC(CC1CCC1)C(=O)C(N)=O)C2(C)C (stereo not given in full)
5 | 2 | 460 | 300 | – | – | CC(C)(C)[C@H](NC(=O)NC1(CS(C)(=O)=O)CCCCC1)C(=O)N1C[C@H]2[C@@H]([C@H]1C(=O)NC(CC1CC1)C(=O)C(N)=O)C2(C)C (stereo not given in full)
6 | 20 | 1500 | 400 | – | – | CCC(c1ccccc1)C1(NC(=O)N[C@H](C(=O)N2C[C@H]3[C@@H]([C@H]2C(=O)NC(CC2CC2)C(=O)C(N)=O)C3(C)C)C(C)(C)C)CCCCC1 (stereo not given in full)

Continued, compound first:

Row | SMILES | Ki [1] [nM] | Ratio [2] | EC90 (Hepatitis C virus) [nM] | bioavailability [3] [%] | AUC [4] [µM·h]
7 | CC(C)(C)[C@H](NC(=O)NC1(Cc2ccc(O)cc2)CCCCC1)C(=O)N1C[C@H]2[C@@H]([C@H]1C(=O)NC(CC1CC1)C(=O)C(N)=O)C2(C)C (stereo not given in full) | 30 | 260 | 400 | – | –
8 | CC(C)(C)[C@H](NC(=O)NC1(Cc2ccccc2)CCCC1)C(=O)N1C[C@H]2[C@@H]([C@H]1C(=O)NC(CC1CC1)C(=O)C(N)=O)C2(C)C (stereo not given in full) | 24 | 130 | 300 | – | –
9 | CC(C)(C)[C@H](NC(=O)NC1(c2ccccc2)CCCCC1)C(=O)N1C[C@H]2[C@@H]([C@H]1C(=O)NC(CC1CC1)C(=O)C(N)=O)C2(C)C (stereo not given in full) | 47 | 320 | 400 | – | –
10 | CCS(=O)(=O)CC1(NC(=O)N[C@H](C(=O)N2C[C@H]3[C@@H]([C@H]2C(=O)NC(CC2CC2)C(=O)C(N)=O)C3(C)C)C(C)(C)C)CCCCC1 (stereo not given in full) | 11 | 290 | 400 | – | –
11 | CC(C)(C)[C@H](NC(=O)NC1(Cc2ccccc2)CCCCCC1)C(=O)N1C[C@H]2[C@@H]([C@H]1C(=O)NC(CC1CC1)C(=O)C(N)=O)C2(C)C (stereo not given in full) | 78 | 73 | 700 | – | –
